Results from ChEMBL document CHEMBL1140329, “Control of protein-protein interactions: structure-based discovery of low molecular weight inhibitors of the interactions between Pin1 WW domain and phosphopeptides” (J Med Chem, 2005).
Where a SMILES comes first, the peptide text is derived from it. [ ]: non-standard residue; d: D form. The star is where a group is joined. pT = C[C@@H](OP(=O)(O)O)[C@H](N)C(=O)O; Fmoc = O=C(OCC1c2ccccc2-c2ccccc21)*; Hydrocinnamoyl = O=C(CCc1ccccc1)*; ΔPro = O=C(O)[C@@H]1C=CCN1; Thz = O=C(O)[C@@H]1CSCN1; PhAc = O=C(Cc1ccccc1)*

Target: Peptidyl-prolyl cis-trans isomerase NIMA-interacting 1 (Homo sapiens, UniProt Q13526)
Sequence (Q13526 whole entry): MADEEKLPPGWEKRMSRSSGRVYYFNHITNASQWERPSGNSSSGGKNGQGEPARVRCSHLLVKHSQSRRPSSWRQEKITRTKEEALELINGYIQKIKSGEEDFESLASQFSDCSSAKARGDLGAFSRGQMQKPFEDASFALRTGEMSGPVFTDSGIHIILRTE
Assay: Dissociation constant for human peptidyl-prolyl cis-trans isomerase NIMA-interacting 1
Method in brief: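 15N-labeled Pin1 WW domain (His6-tagged, expressed in E. coli BL21(DE3)) in 25 mM deuterated Tris-HCl pH 6.8, 50 mM NaCl, 5 mM DTT, 2.5 mM EDTA, 10% D2O; 600 MHz 1H-15N HSQC at 293 K. 50 μM protein titrated with ligand 0.025–1 mM final; chemical shift perturbations fitted to a single-site equation for KD.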

Compound	Kd
CC(=O)N[C@@H](CCC(=O)O)C(=O)N1CCC[C@H]1C(N)=O (Ac-Glu-Pro-NH2)	> 2000 µM
C[C@@H](OP(=O)(O)O)[C@H](NC(=O)CCC(C)(c1ccc(O)cc1)c1ccc(O)cc1)C(=O)N1CC=C[C@H]1C(N)=O	5 µM
CC(=O)N[C@H](C(=O)N1CC(F)CC1C(N)=O)[C@@H](C)OP(=O)(O)O (single isomer, unassigned)	36 µM
CC(=O)N[C@H](C(=O)N1C[C@@H](F)C[C@H]1C(N)=O)[C@@H](C)OP(=O)(O)O	420 µM
C[C@@H](OP(=O)(O)O)[C@H](NC(=O)OCC1c2ccccc2-c2ccccc21)C(=O)N1CCC[C@H]1C(N)=O (Fmoc-[pT]-Pro-NH2)	15 µM
C[C@@H](OP(=O)(O)O)[C@H](NC(=O)CCCc1ccccc1)C(=O)N1CCC[C@H]1C(N)=O	30 µM
CC(=O)N[C@H](C(=O)N1CC(O)CC1C(N)=O)[C@@H](C)OP(=O)(O)O (single isomer, unassigned)	800 µM
CC(=O)N[C@H](C(=O)N1CCC1C(N)=O)C(C)OP(=O)(O)O (single isomer, unassigned)	160 µM
C[C@@H](OP(=O)(O)O)[C@H](NC(=O)Cc1ccccc1)C(=O)N1CCC[C@H]1C(N)=O (PhAc-[pT]-Pro-NH2)	35 µM
NC(=O)[C@@H]1CCCN1C(=O)CCCC(=O)O	> 2000 µM
NC(=O)[C@@H]1CCCN1C(=O)CCC(=O)O	> 2000 µM
NC(=O)[C@@H]1CCCN1C(=O)[C@H](CCCCNc1c(O)c(=O)c1=O)NC(=O)OCC1c2ccccc2-c2ccccc21	540 µM
C[C@@H](OP(=O)(O)O)[C@H](NC(=O)C(c1ccccc1)c1ccccc1)C(=O)N1CCC[C@H]1C(N)=O	38 µM
NC(=O)[C@@H]1CCCN1C(=O)CCNS(=O)(=O)C(F)(F)F	> 2000 µM
NC(=O)[C@@H]1CCCN1C(=O)CC/N=c1\c(O)c(O)c1=O	> 2000 µM
NC(=O)[C@@H]1CCCN1C(=O)CCP(=O)(O)O	> 2000 µM
CC(=O)N[C@H](C(=O)N1CSC[C@H]1C(N)=O)[C@@H](C)OP(=O)(O)O (Ac-[pT]-[Thz]-NH2)	400 µM
NC(=O)[C@@H]1CCCN1C(=O)[C@H](CCC/N=c1\c(O)c(O)c1=O)NC(=O)OCC1c2ccccc2-c2ccccc21	910 µM
CC(=O)N[C@H](C(=O)N1CCC[C@@H]1C(N)=O)[C@@H](C)OP(=O)(O)O	100 µM
C[C@@H](OP(=O)(O)O)[C@H](NC(=O)OCC1c2ccccc2-c2ccccc21)C(=O)N1CC=C[C@H]1C(N)=O (Fmoc-[pT]-[ΔPro]-NH2)	66 µM
C[C@@H](OP(=O)(O)O)[C@H](NC(=O)CCCCc1ccccc1)C(=O)N1CCC[C@H]1C(N)=O	48 µM
CC(=O)N[C@H](C(=O)N1CC=C[C@H]1C(N)=O)[C@@H](C)OP(=O)(O)O (Ac-[pT]-[ΔPro]-NH2)	18 µM
CC(=O)N[C@H](C(=O)N1CCCCC1C(N)=O)C(C)OP(=O)(O)O (single isomer, unassigned)	140 µM
C[C@@H](OP(=O)(O)O)[C@H](NC(=O)CCc1ccccc1)C(=O)N1CCC[C@H]1C(N)=O (Hydrocinnamoyl-[pT]-Pro-NH2)	32 µM
C[C@@H](OP(=O)(O)O)[C@H](NC(=O)CCCc1ccccc1)C(=O)N1CC=C[C@H]1C(N)=O	28 µM
